The nature of data set [1]: folding enthalpy; higher = less favourable; fluorescence melt of hairpins on a sequencing array, two-state fit. The following applies: sodium 0.088 M. A digest of the protocol:
(§1)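 To match UV melts, fitted temperatures were raised by 9.35 °C. These fits were bootstrapped two-state models that gave melting temperature and folding enthalpy, combined by inverse variance over four replicates. The input was normalised Cy3 fluorescence of library hairpins with annealed Cy3 and quencher oligos on a sequenced MiSeq flow cell, imaged in 50 mM Na-HEPES pH 8.0, 25 mM NaCl in 2.5 °C steps up to 60 °C.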

Data set [2] is described as follows: melting temperature; fluorescence melt of hairpins on a sequencing array, two-state fit, raised by 9.35 °C to match UV melts. Conditions: sodium 0.088 M. In a few lines: as §1

Take GCCCCGCGAAAGCTGGGC ((((.((....)).)))): the folding enthalpy in data set [1] is -39.2 kcal/mol. Further, the Tm in data set [2] was 68.8 °C.
Regarding GCCCCTCGAAAGAGCGGC (((.(((....))).))), the folding enthalpy in data set [1] was -33 kcal/mol. Moreover, the Tm in data set [2] stood at 49.8 °C.
For the sequence GCCCCTGCGAAAGCAGGC (((..(((....)))))), the folding enthalpy in data set [1] is -4.68 kcal/mol. For the same sequence, the Tm in data set [2] worked out at 42.4 °C.
On the same counts, the results for GCCCCTGGAAACAAGGGC ((((.((....)).)))) are -28.8 kcal/mol and 46.1 °C.
On the same counts, the results for GCCCCTGGAAACAGGAGC ((.((((....)))).)) are -30.6 kcal/mol and 47.5 °C.
For GCCCGACGAAAGTCGGC (((.(((....)))))), in that order: -8.71 kcal/mol and 61.4 °C.
For the sequence GCCCGCGAAAGCGACGGC ((((((....)))..))), the folding enthalpy in data set [1] is -22.3 kcal/mol. Further, the Tm in data set [2] was 54.9 °C.
For GCCCGCGAAAGCGCCGGC ((((((....)))..))), in that order: -17.5 kcal/mol and 52.3 °C.
With GCCCGCGAAAGCGTTGGC ((((((....)))..))), the folding enthalpy in data set [1] is -23.2 kcal/mol. The Tm in data set [2] is 56.2 °C.
As for GCCCGGCCGAAAGGCGGC (((..(((....)))))), in data set [1], the folding enthalpy was -13.2 kcal/mol. In data set [2], the Tm turned out to be 57.6 °C.
On the same counts, the results for GCCCGGCGAAAGCAGTGC ((.(.((....)).).)) are -18.2 kcal/mol and 40.5 °C.
For GCCCGGCGAAAGCATGGC (((..((....))..))), in that order: -19 kcal/mol and 56 °C.
Turning to GCCCGGCGAAAGCCCGGC (((.(((....))).))), the folding enthalpy in data set [1] was -17.1 kcal/mol. Besides, the Tm in data set [2] worked out at 60.5 °C.
For GCCCGGCGAAAGCCGGC (((.(((....)))))), in that order: -6.9 kcal/mol and 65.7 °C.
On to GCCCGGCGAAAGCTGTGC ((.(.((....)).).)), for which, in data set [1], the folding enthalpy is -19.7 kcal/mol. Moreover, the Tm in data set [2] was 40.9 °C.
For GCCCGGCGAAAGCTTGGC (((..((....))..))), the folding enthalpy in data set [1] was -18.8 kcal/mol. For the same sequence, in data set [2], the Tm was determined as 52.4 °C.
For GCCCGGGGAAACCCGGAC (.(((((....))))).), in that order: -13.4 kcal/mol and 51.3 °C.
For GCCCGGGGAAACCTGGGC ((((.((....)).)))), in that order: -52.3 kcal/mol and 62.3 °C.
For GCCCGTCGAAAGACAGGC (((.(((....))).))), in that order: -39 kcal/mol and 55.3 °C.
As to GCCCTAGCGAAAGCTGGC (((..(((....)))))), the folding enthalpy in data set [1] is -13.7 kcal/mol. In addition, the Tm in data set [2] amounted to 48 °C.
For GCCCTAGGAAACTAAGGC (((.(((....))).))), in that order: -21.1 kcal/mol and 34 °C.
In the case of GCCCTCCGAAAGGATGGC (((.(((....))).))), the folding enthalpy in data set [1] was -37.5 kcal/mol. Besides, in data set [2], the Tm stood at 55 °C.
With GCCCTCGGAAACAAGGGC (((((.(....).))))), the folding enthalpy in data set [1] was -35.8 kcal/mol. For the same sequence, the Tm in data set [2] is 49.6 °C.
GCCCTGACGAAAGTCGGC (((..(((....)))))): the folding enthalpy in data set [1] was -13.6 kcal/mol. Moreover, the Tm in data set [2] was found to be 48.9 °C.
In the case of GCCCTGCGAAAGCATTGC ((..(((....)))..)), in data set [1], the folding enthalpy was -8.56 kcal/mol. Besides, the Tm in data set [2] amounted to 29.3 °C.
On the same counts, the results for GCCCTGCGAAAGCCAGGC (((..((....))..))) are -15.7 kcal/mol and 53 °C.
With GCCCTGCGAAAGCCGCGC ((.(.((....)).).)), the folding enthalpy in data set [1] is -10.3 kcal/mol. In addition, the Tm in data set [2] turned out to be 34.9 °C.
Take GCCCTGCGAAAGCGTGGC (((..((....))..))): in data set [1], the folding enthalpy is -21.1 kcal/mol. The Tm in data set [2] came out at 55.6 °C.
In the case of GCCCTTCGAAAGAAAGGC (((.(((....))).))), the folding enthalpy in data set [1] is -28.5 kcal/mol. The Tm in data set [2] came to 45.1 °C.
In the case of GCCCTTGAAAAAGGGC ((((((....)))))), the folding enthalpy in data set [1] is -36 kcal/mol. In addition, the Tm in data set [2] came out at 68 °C.
On the same counts, the results for GCCGAAGAAATTCGGC ((((((....)))))) are -33.9 kcal/mol and 67.4 °C.
For GCCGAAGCGAAAGCTGGC (((..(((....)))))), in that order: -31.6 kcal/mol and 57.1 °C.
For GCCGAATCGAAAGATGGC (((..(((....)))))), the folding enthalpy in data set [1] is -26.3 kcal/mol. For the same sequence, in data set [2], the Tm was 46.2 °C.
Take GCCGACGAAAGTCGTGGC ((((((....)))..))): in data set [1], the folding enthalpy was -16.3 kcal/mol. Besides, the Tm in data set [2] was 57 °C.
For GCCGACGGAAACATCGGC (((((.(....).))))), in that order: -38.6 kcal/mol and 53 °C.
For GCCGACGGAAACGTTGGC (((.(((....))).))), in that order: -45.5 kcal/mol and 63.9 °C.
Regarding GCCGAGCGAAAGCCCCGC ((.(.((....)).).)), in data set [1], the folding enthalpy is -12.1 kcal/mol. Moreover, in data set [2], the Tm was determined as 32.2 °C.
